Dynein cargo inh: blocks dynein driven cargo transport along microtubules | 3617.4 mouse cells, GR-EGFP nuclear translocation imaging; test concentration mostly 20 µM; stimulated with dexamethasone, 1 µM; hits give low values | 220,000 compounds, 0.47% hits | z-score, hits read low;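 active = plate z-score of nuclear minus cytoplasmic receptor signal below a set negative limit, without overly bright fluorescence or cell loss, cut at about -3.5 in these data, passing the limit was not always enough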;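 note: z-score of nuclear minus cytoplasmic ring GR-EGFP intensity difference per well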
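Buffer or medium – tet-free medium with charcoal-stripped serum · Signal – automated 10x imaging of fixed Hoechst-stained cells · Also added – dexamethasone agonist, 1.0 µM final, for 30 min · Incubation – induction 48 h, compound 1 h, agonist 30 min · Read-out – GR-EGFP nuclear translocation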
TLR9-MyD88 block: inhibitors of human TLR9-MyD88 binding. inhibition, % at 4.98 µM. 340,000 compounds, 0.21% hits. Q9NR96+Q99836. CHO BLA complementation TLR9-MyD88, CCF4 FRET ratio;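 active = inhibition above the mean over all tested compounds plus 3 SD, cut at about 21% in these data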;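 note: 0% = DMSO only wells and 100% = clavulanate BLA inhibitor control wells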
B2AR ag: activates human beta-2 adrenergic receptor causing internalization | AID 504454 | response, % (test concentration not listed) | Am2.2-beta2AR cells, FAP receptor internalization, flow cytometry | 340,000 compounds, 0.43% hits;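 active = response above a set limit, near 3 SD of response in nonfluorescent compounds, cut at about 42% in these data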
NOD2 RIPK2 PPI: NOD2-RIPK2 protein interaction inhibition; O43353; CHO BLA complementation NOD2-RIPK2, CCF4 ratio; inhibition, % at 4.98 µM; 360,000 compounds, 0.38% hits; in the data active = inhibition above about 21%;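 note: 0% = vehicle only and 100% = reference blocker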
ABHD5 PLIN5 PPI: blocks binding of human ABHD5 to perilipin-5; Q00G26+Q8WTS1; Split G. princeps luciferase complementation, luminescence, 4 h; inhibition, % at 4 µM; 360,000 compounds, 0.78% hits;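 active = inhibition above the mean inhibition across every tested compound plus 3 SD, cut at about 22% in these data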;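 note: 0% = DMSO only wells and the 100% control is not disclosed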
ABHD5-PLIN5 conf: confirmation of human ABHD5-PLIN5 interaction inhibitors; shares compounds with ABHD5 PLIN5 PPI; biochemical ABHD5-PLIN5 interaction, luminescence; inhibition, % at 4 µM; 2,200 compounds, 67% hits; in the data active = inhibition above about 23%;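 note: 0% = DMSO vehicle wells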
HNF4 split-luc: HNF4 split-luciferase signal hit, counter-screen; shares compounds with ABHD5 PLIN5 PPI; 2,200 compounds, 77% hits; HNF4 dimerization, luminescence, biochemical; inhibition, % at 4 µM;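 active = mean inhibition across replicate wells exceeding the computed hit threshold, cut at about 13% in these data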;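 note: light from luciferase halves that rejoin when HNF4 fusion proteins dimerize; 0% = DMSO only wells and the 100% control is not given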
NOD2-RIPK2 conf: confirmation of human NOD2-RIPK2 interaction inhibitors. 1,200 compounds, 70% hits. shares compounds with NOD2 RIPK2 PPI. AID 624370. inhibition, % at 4.98 µM. CHO cells, NOD2-RIPK2 BLA complementation, CCF4 FRET;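 active = mean inhibition across replicates above a set limit taken from the earlier primary screen, cut at about 21% in these data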;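 note: 0% = DMSO-only wells and the high end = clavulanate BLA-blocked wells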
BLA counter: hits BLA reporter in NOD2-RIPK2 inhibitor counterscreen; shares compounds with NOD2 RIPK2 PPI; CHO BLA reporter, CCF4 FRET ratio; inhibition, % at 4.98 µM; 1,200 compounds, 57% hits;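 active = mean inhibition above the low-control mean inhibition plus three low-control SD, cut at about 11% in these data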;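 note: 0% = DMSO only wells and 100% = clavulanate high control wells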
* marks the source's active call; other numbers are inactive results; . = no result given. Sampled rows, rich in hits. Any-hit rate of the full collection: about 1.6%.

SMILES	Dynein cargo inh	TLR9-MyD88 block	B2AR ag	NOD2 RIPK2 PPI	ABHD5 PLIN5 PPI	NOD2-RIPK2 conf	BLA counter	others
N#CC1c2ccccc2-n2nncc2CN1Cc1cc(Cl)cc(Cl)c1 (stereo unspecified)	.	12.9	94.1*	58.8*	96.1*	43.4*	-2.5
O=C1NC2C(O)C(O)C(O)C(O)C2c2cc3c(c(O)c21)OCO3 (stereo unspecified)	.	3.6	20.1	22.1*	2.1	29.0*	-1.8
COc1cc(C2c3cc4c(cc3CC3COC(=O)C32)OCO4)cc(OC)c1O (stereo unspecified)	.	1.8	23.2	-10.9	-1.9	.	.
O=C1NC2C(=CC(O)C(O)C2O)c2cc3c(c(O)c21)OCO3 (stereo unspecified)	.	-1.0	35.5	29.9*	-11.5	26.8*	-7.4
COc1cc(/C=C/c2nc3ccccc3c(=O)n2-c2cccc(O)c2)ccc1O	1.69	13.6	-100.9	21.0*	5.5	5.0	13.6*
CC1CC(C)CC(C)C(O)C(C#N)=CC=CCC(C2CCCC2C(=O)O)OC(=O)CC(O)C(C)C1 (stereo unspecified)	.	5.5	13.2	29.9*	-6.0	28.2*	-5.4
C=C1C(=O)OC2CC3(C)OC3C3OC3C3=CC(OC3=O)C12 (stereo unspecified)	.	.	.	43.6*	99.6*	66.7*	18.3*	ABHD5-PLIN5 conf=101.0*;HNF4 split-luc=110.6*
COC(=O)C1=C(c2ccc(OCc3ccccc3)cc2)C[C@@H]2CC[C@H]1N2C(=O)NCc1ccccc1C(F)(F)F	.	8.0	.	-14.8	-10.7	.	.
CC(=O)O/C(=C1\CC2C3CC=C4CC(OC(C)=O)CCC4(C)C3CCC2(C)C1=O)C(F)(F)F (stereo unspecified)	.	6.7	11.9	6.2	4.0	.	.
S=C(N1CCCCCC1)N1CC1	.	3.7	5.1	-7.3	2.3	.	.
O=P(Oc1ccccc1)(Oc1ccccc1)N1CCOCC1	.	-12.3	2.5	2.4	6.0	.	.
COC(=O)C1=C(c2ccc(F)cc2F)C[C@@H]2CC[C@H]1N2C(=O)N1CCC(O)(c2ccc(Cl)cc2)CC1	.	-3.2	5.8	-6.3	1.3	.	.
C[n+]1c(-c2ccccc2)c2cc(N)ccc2c2ccc(N)cc21	.	11.3	16.6	27.8*	-18.7	-0.7	-2.6
CO[C@@H]1C=CC23c4cc5c(cc4CO[C@]2(O)CN(C)[C@H]3C1)OCO5 (stereo partly specified)	.	-2.5	-4.5	-21.6	10.7	.	.
O=C1NC2C(=CC(O)C(O)C2O)c2cc3c(cc21)OCO3 (stereo unspecified)	.	4.2	12.2	15.4	3.9	.	.
CC(=O)OCC12CC(OC(=O)CC(C)C)C(C)=CC1OC1C(O)C(OC(C)=O)C2(C)C12CO2 (stereo unspecified)	.	-10.1	19.0	22.9*	1.5	23.2*	-7.3
